Laboratory results: ChEMBL document CHEMBL3259588, “Anti-inflammatory drimane sesquiterpene lactones from an Aspergillus species” (Bioorg Med Chem, 2014)
pIC50: −log10 of the molar value. Activity calls are given as the source filed them. No cut-off for these calls is given here.

Tests used:
Format in all cases: cell-based
[1] = (§1) Inhibition of TNF-alpha/IFN-gamma/IL-1beta-induced human CXCL10 (972 bp) promoter activity expressed in human DLD1 cells after 24 hrs by luciferase reporter assay; conditions: DLD-1, 24 h
How it was run: (§2)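 DLD-1 in 24-well plates, switched to 0.5% FCS without antibiotics a day before lipofection (Lipofectamine 2000, 0.8 µg plasmid) with 972 bp CXCL10 promoter, NF-κB, GAS/Stat1 or ISRE luciferase reporters plus pRL-CMV. Stimulated 24 h with 10 ng/mL TNF-α, 10 ng/mL IFN-γ, 5 ng/mL IL-1β ± compound; Dual-Glo firefly/Renilla read. Stimulation-only = 100%; mean ± SEM, ≥3 experiments.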

DLD-1 [2] = experiment: as §1; how it was run: as §2
[3] = Inhibition of TNF-alpha/IFN-gamma/IL-1beta-induced human CXCL10 (972 bp) promoter activity expressed in human DLD1 cells after 24 hrs by […]-driven luciferase reporter assay; conditions: DLD-1, 24 h; how it was run: as §2
[4] = molecular target: T1, Signal transducer and activator of transcription 1-alpha/beta (Homo sapiens) (UniProt P42224); experiment: Inhibition of Stat1 (unknown origin)-induced human CXCL10 (972 bp) promoter activity expressed in TNF-alpha/IFN-gamma/IL-1beta-stimulated human DLD1 cells after 24 hrs by luciferase reporter assay; conditions: DLD-1; how it was run: as §2
T1 sequence (whole entry): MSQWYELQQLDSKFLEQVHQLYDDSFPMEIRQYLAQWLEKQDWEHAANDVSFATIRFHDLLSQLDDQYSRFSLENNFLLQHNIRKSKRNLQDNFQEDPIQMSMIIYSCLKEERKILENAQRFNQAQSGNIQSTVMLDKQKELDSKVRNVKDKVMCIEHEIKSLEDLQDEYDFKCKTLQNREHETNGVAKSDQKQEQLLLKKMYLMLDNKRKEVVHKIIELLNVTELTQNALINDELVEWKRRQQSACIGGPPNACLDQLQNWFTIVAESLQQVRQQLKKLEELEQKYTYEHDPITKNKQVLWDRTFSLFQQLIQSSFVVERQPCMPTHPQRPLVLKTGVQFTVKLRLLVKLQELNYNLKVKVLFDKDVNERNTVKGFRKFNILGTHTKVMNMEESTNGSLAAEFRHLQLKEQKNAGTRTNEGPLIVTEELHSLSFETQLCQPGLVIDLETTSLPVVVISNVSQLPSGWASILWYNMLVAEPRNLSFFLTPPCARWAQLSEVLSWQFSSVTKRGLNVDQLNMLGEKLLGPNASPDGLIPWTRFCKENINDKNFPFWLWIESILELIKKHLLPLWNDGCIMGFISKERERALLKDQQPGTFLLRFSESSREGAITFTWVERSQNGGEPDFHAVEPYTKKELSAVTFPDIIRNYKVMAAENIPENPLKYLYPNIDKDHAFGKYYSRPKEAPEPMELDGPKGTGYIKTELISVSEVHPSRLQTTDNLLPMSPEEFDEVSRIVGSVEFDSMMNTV

DLD-1 [5] = experiment: Inhibition of TNF-alpha/IFN-gamma/IL-1beta-induced human CXCL10 (972 bp) promoter activity expressed in human DLD1 cells assessed as CXCL10 gene expression at 131.5 uM after 5 hrs by RT-PCR method relative to untreated-control
How it was run: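 Cells starved 16 h (0.5% FCS), compound pretreatment 1 h, then TNF-α 10 ng/mL/IFN-γ 10 ng/mL/IL-1β 5 ng/mL for 5 h. Total RNA analysed by two-step qRT-PCR for cxcl10, gapdh-corrected (Pfaffl); induced vs uninduced and treated-induced vs untreated-induced (100%).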

[6] = Cytotoxicity against human DLD1 cells up to 158 uM after 48 hrs by XTT assay; conditions: dld-1, 48 h
How it was run: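 DLD-1 cells (RPMI 1640, 25 mM HEPES, 10% FCS, 37 °C, 5% CO2) exposed to compound for 48 h; viability read as XTT reduction to coloured formazan.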

DLD-1 [7] = experiment: Inhibition of TNF-alpha/IFN-gamma/IL-1beta-induced human CXCL10 (972 bp) promoter activity expressed in human DLD1 cells assessed as reduction in CXCL10 expression pretreated at 131.5 uM for 1 hr prior to 16 hrs cytokine challenge by proteome profiling method relative to untreated-control
How it was run: (§3)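 DLD-1 starved 16 h in 0.5% FCS, seeded 5×10^6 cells/mL, pretreated 1 h with compound, then stimulated 16 h with 10 ng/mL TNF-α, 10 ng/mL IFN-γ, 5 ng/mL IL-1β. Supernatant cytokines/chemokines detected on Human Cytokine Array Panel A antibody array.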

DLD-1 [8] = experiment: Inhibition of TNF-alpha/IFN-gamma/IL-1beta-induced human CXCL10 (972 bp) promoter activity expressed in human DLD1 cells assessed as reduction in MIF expression pretreated at 131.5 uM for 1 hr prior to 16 hrs cytokine challenge by proteome profiling method relative to untreated-control; how it was run: as §3
DLD-1 [9] = experiment: Inhibition of TNF-alpha/IFN-gamma/IL-1beta-induced human CXCL10 (972 bp) promoter activity expressed in human DLD1 cells assessed as reduction in IL8 expression pretreated at 131.5 uM for 1 hr prior to 16 hrs cytokine challenge by proteome profiling method relative to untreated-control; how it was run: as §3
DLD-1 [10] = experiment: Inhibition of TNF-alpha/IFN-gamma/IL-1beta-induced human CXCL10 (972 bp) promoter activity expressed in human DLD1 cells assessed as reduction in CXCL1 expression pretreated at 131.5 uM for 1 hr prior to 16 hrs cytokine challenge by proteome profiling method relative to untreated-control; how it was run: as §3
DLD-1 [11] = experiment: Inhibition of TNF-alpha/IFN-gamma/IL-1beta-induced human CXCL10 (972 bp) promoter activity expressed in human DLD1 cells assessed as reduction in IL1-beta expression pretreated at 131.5 uM for 1 hr prior to 16 hrs cytokine challenge by proteome profiling method relative to untreated-control; how it was run: as §3
DLD-1 [12] = experiment: Inhibition of TNF-alpha/IFN-gamma/IL-1beta-induced human CXCL10 (972 bp) promoter activity expressed in human DLD1 cells assessed as reduction in IL-27 expression pretreated at 131.5 uM for 1 hr prior to 16 hrs cytokine challenge by proteome profiling method relative to untreated-control; how it was run: as §3
DLD-1 [13] = experiment: Inhibition of TNF-alpha/IFN-gamma/IL-1beta-induced human CXCL10 (972 bp) promoter activity expressed in human DLD1 cells assessed as reduction in TNF-alpha expression pretreated at 131.5 uM for 1 hr prior to 16 hrs cytokine challenge by proteome profiling method relative to untreated-control; how it was run: as §3
[14] = molecular target: T2, Nuclear factor NF-kappa-B complex (Homo sapiens) (UniProt Q00653+P19838+Q04206); experiment: Inhibition of NF-kappaB (unknown origin) expressed human DLD1 cells assessed as reduction in IL1-beta gene expression pretreated at 67.75 uM for 1 hr by RT-PCR method relative to untreated-control; conditions: DLD-1
T2 sequence (P19838 whole entry, looked up): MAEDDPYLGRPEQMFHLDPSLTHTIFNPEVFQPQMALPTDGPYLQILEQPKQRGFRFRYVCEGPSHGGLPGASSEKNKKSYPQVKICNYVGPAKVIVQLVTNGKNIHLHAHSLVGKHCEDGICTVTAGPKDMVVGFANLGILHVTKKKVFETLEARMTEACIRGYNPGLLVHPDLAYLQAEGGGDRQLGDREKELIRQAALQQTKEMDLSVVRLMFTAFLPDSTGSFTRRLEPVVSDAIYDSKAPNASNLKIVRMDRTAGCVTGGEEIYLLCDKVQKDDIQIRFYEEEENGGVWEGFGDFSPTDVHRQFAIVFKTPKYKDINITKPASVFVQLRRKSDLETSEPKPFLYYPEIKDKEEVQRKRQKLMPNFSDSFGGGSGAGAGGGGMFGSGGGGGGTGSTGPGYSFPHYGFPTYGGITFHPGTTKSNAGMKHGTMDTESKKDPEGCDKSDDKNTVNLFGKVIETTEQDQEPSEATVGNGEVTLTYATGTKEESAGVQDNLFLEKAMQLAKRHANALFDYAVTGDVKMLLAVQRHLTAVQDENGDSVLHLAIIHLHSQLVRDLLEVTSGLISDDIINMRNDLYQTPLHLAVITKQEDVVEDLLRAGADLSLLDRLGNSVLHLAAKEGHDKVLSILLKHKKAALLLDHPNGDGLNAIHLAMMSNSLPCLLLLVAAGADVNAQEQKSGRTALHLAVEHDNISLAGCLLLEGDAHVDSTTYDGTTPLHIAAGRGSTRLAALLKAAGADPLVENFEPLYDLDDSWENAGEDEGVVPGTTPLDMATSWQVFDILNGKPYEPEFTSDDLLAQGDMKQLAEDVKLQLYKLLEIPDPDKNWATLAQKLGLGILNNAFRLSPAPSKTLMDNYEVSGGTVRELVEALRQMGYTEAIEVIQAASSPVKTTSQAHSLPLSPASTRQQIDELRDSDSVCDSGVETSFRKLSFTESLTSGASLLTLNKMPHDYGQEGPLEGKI
T2 sequence (Q00653 whole entry, looked up): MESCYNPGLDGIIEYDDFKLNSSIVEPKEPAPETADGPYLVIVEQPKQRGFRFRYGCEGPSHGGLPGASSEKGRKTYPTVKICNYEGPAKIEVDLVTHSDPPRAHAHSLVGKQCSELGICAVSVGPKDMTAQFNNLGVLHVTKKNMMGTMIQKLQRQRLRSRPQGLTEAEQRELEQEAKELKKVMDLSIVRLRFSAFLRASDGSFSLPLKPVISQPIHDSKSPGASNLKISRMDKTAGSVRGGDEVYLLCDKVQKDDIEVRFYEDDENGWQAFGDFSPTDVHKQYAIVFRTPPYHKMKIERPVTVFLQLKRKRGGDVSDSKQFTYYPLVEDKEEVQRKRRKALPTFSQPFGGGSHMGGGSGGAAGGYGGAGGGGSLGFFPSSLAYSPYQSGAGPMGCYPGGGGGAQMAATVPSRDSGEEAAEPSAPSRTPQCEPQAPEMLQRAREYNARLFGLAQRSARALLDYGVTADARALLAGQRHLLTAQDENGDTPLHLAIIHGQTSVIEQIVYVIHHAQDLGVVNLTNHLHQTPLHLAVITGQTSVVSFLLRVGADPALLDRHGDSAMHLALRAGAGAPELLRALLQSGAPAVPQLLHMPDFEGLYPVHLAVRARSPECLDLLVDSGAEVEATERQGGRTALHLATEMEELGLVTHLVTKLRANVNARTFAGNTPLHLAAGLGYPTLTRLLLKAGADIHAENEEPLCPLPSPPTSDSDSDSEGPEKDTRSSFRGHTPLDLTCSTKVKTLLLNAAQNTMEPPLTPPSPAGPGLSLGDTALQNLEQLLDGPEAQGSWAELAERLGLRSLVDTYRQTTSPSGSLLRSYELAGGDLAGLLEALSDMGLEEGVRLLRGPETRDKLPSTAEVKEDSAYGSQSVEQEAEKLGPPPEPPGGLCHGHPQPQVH
T2 sequence (Q04206 whole entry, looked up): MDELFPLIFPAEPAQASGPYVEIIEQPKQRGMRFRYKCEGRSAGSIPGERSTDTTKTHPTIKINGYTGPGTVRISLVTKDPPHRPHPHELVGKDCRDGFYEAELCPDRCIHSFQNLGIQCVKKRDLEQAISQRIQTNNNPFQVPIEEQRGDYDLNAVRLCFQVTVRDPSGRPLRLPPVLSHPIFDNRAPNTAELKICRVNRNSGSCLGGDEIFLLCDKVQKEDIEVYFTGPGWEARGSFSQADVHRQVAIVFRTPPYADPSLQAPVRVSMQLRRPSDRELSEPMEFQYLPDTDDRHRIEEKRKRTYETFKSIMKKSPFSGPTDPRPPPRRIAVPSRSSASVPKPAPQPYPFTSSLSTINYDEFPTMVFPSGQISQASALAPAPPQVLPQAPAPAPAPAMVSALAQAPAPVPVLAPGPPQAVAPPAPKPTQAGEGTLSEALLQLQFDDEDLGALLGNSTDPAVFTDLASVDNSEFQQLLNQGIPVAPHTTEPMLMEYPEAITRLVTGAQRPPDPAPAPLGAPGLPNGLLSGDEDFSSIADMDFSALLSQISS
How it was run: (§4)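 DLD-1 seeded 5×10^5 cells/mL, grown 24 h, starved 16 h in 0.5% FCS, pretreated with compound 1 h, then stimulated with 10 ng/mL TNF-α, 10 ng/mL IFN-γ, 5 ng/mL IL-1β for 5 h. tnf-α, il-1β, inos mRNA by two-step qRT-PCR, Pfaffl relative quantification, normalised to gapdh; stimulated-untreated control = 100%. Mean ± SEM, three independent experiments.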

[15] = molecular target: T2, Nuclear factor NF-kappa-B complex (Homo sapiens); experiment: Inhibition of NF-kappaB (unknown origin) expressed human DLD1 cells assessed as reduction in TNF-alpha gene expression pretreated at 67.75 uM for 1 hr by RT-PCR method relative to untreated-control; conditions: DLD-1; how it was run: as §4
[16] = molecular target: T2, Nuclear factor NF-kappa-B complex (Homo sapiens); experiment: Inhibition of NF-kappaB (unknown origin) expressed human DLD1 cells assessed as reduction in iNOS gene expression pretreated at 67.75 uM for 1 hr by RT-PCR method relative to untreated-control; conditions: DLD-1; how it was run: as §4
[17] = molecular target: T1, Signal transducer and activator of transcription 1-alpha/beta (Homo sapiens); experiment: Inhibition of Stat1 (unknown origin) expressed human DLD1 cells assessed as reduction in IL1-beta gene expression pretreated at 67.75 uM for 1 hr by RT-PCR method relative to untreated-control; conditions: DLD-1; how it was run: as §4
[18] = molecular target: T1, Signal transducer and activator of transcription 1-alpha/beta (Homo sapiens); experiment: Inhibition of Stat1 (unknown origin) expressed human DLD1 cells assessed as reduction in TNF-alpha gene expression pretreated at 67.75 uM for 1 hr by RT-PCR method relative to untreated-control; conditions: DLD-1; how it was run: as §4
[19] = molecular target: T1, Signal transducer and activator of transcription 1-alpha/beta (Homo sapiens); experiment: Inhibition of Stat1 (unknown origin) expressed in human DLD1 cells assessed as reduction in iNOS gene expression pretreated at 67.75 uM for 1 hr by RT-PCR method relative to untreated-control; conditions: DLD-1; how it was run: as §4

CCCCCC(=O)O[C@@H]1C=C2COC(=O)[C@]2(O)[C@@]2(C)[C@H](O)CCC(C)(C)[C@H]12
pIC50 [1]: 4.26
inhibition (DLD-1 [2]): Dose-dependent effect
pIC50 [3]: 4.31
inhibition [4]: Dose-dependent effect
inhibition (DLD-1 [5]): Active
Activity [6]: Non-toxic
inhibition (DLD-1 [7]): Active
inhibition (DLD-1 [8]): Active
inhibition (DLD-1 [9]): Active
inhibition (DLD-1 [10]): Active
inhibition (DLD-1 [11]): Active
inhibition (DLD-1 [12]): Active
inhibition (DLD-1 [13]): Active
inhibition [14]: Active
inhibition [15]: Active
inhibition [16]: Active
inhibition [17]: Active
inhibition [18]: Active
inhibition [19]: Active
